The nature of series [1]: serum peptide content by GLP-1R and GcgR cAMP bioassay. Format: in vivo, mouse. The note with it: 10 nmol/kg SC QD 7 d. A digest of the protocol:
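On day 7 they got a final dose and serum was taken at 0, 2, 6 or 16 h (n=4/timepoint). Apparent serum peptide concentration was estimated from cAMP accumulation in CHO K1 cells stably expressing human GLP1R or GcgR, by potency comparison.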

Series [2] concerns C57BL/6J mice fed AMLN diet. The series is described as follows: sub-chronic dosing in C57Bl/6J AMLN NASH model. The conditions noted are these: for weight loss from baseline: Cotadutide 10, Liraglutide 40 nmol/kg SC, OCA 70 μmol/kg PO, QD 6 weeks; for food intake within the first 4 days: same doses; for animals with reduced fibrosis / animals with reduced fibrosis (number of group): n=12; for mice in which NAS was reduced: vehicle controls 8%. Format: in vivo, mouse. A digest of the protocol:
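Male C57BL/6J mice, about 6 weeks old, were fed AMLN diet for 29 weeks (chow controls) before dosing for 6 weeks, n=12/group. Dosing: peptides SC once daily just before lights off; OCA oral. Every mouse got both an SC vehicle (phosphate/propylene glycol/PS-80, pH 7.5) and an oral vehicle (0.5% CMC). Body weight was recorded daily. ipGTT on day 28 after 4 h fast (1.5 g/kg glucose). Terminal blood and liver collected on day 42.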

Series [3] relates to non-cirrhotic, non-alcoholic steatohepatitis patients. The conditions noted are these: cited from earlier work.
Series [4] has as its system DIO GLP-1R knock-out (KO) mice. The series is described as follows: two-week treatment of DIO GLP-1R KO mice. Format: in vivo, mouse. A digest of the protocol:
(§1)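 Mice were made obese on diet for 8 weeks, then moved to 45% high-fat diet for 2 weeks. Body weight was tracked as % change, with cumulative food intake over days 1–4. Blood and tissues were taken 20 h after the final dose.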

Series [5] concerns DIO C57Bl/6J Wild-type (WT) mice. The series is described as follows: two-week treatment of DIO GLP-1R WT mice. Type of series: in vivo, mouse. The method, boiled down:
as §1

Series [6] relates to primary mouse hepatocytes. Kind of series: mitochondrial oxygen consumption. Type of series: cell-based. The method, boiled down:
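Seahorse XFe96 run on primary mouse hepatocytes at 7500 cells/well, recovered overnight, then treated 4 h with 100 nM test compound. Assay medium: DMEM with 5 mM glucose, 4 mM L-glutamine, 2 mM pyruvate, pH 7.4; 30 min CO₂-free preincubation. Stress test used 1 μM oligomycin, 0.5 μM FCCP and 5 μM antimycin A. Basal and maximal OCR normalized to citrate synthase activity. n=3; substrate oxidation n=2.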

Series [7] concerns C57BL6J diet-induced NASH model. Kind of series: six-week treatment of NASH C57Bl6/J mice. Type of series: in vivo, mouse.
Series [8] concerns C57Bl/6J DIO male mice. The series is described as follows: hyperglycemic clamp and stable isotope infusions in DIO C57Bl6J. Format: in vivo, mouse. The method, boiled down:
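Twenty-week-old male C57Bl/6J DIO mice were kept on a shifted light cycle (lights on midnight to noon). Arterial and venous catheters were placed 5 days before a hyperglycemic clamp with […] glucose and water tracing.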

For series [9], the system named is ob/ob AMLN NASH mice. Kind of series: sub-chronic dosing in ob/ob AMLN NASH model. Type of series: in vivo, mouse.
Series [10] deals with primary mouse hepatocytes. Kind of series: mRNA levels in primary mouse hepatocytes. Type of series: cell-based. The note with it: 1, 10, 100 nM, 4h. A digest of the protocol:
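Primary mouse hepatocytes were exposed to test compound at 1, 10 or 100 nM for 4 h, and G6pc, Pck1 and Ppargc1a mRNA were measured. For Ppargc1a, the 100 nM condition was also combined with PKA inhibitor H89 at 10 μM. For G6pc and Pck1, it was combined with H89 at 2.5, 5 or 10 μM. n=3 biologically independent samples; one-way ANOVA with Dunnett post-hoc.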

Series [11] has as its system C57Bl/6J diet induced obese (DIO) male mice. Kind of series: time course study in DIO C57Bl/6J mice, 7 days dosing. Format: in vivo, mouse. The method, boiled down:
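On day 7 they were euthanized at time 0, or at 2, 6 or 16 h after a final dose (n=4/group/timepoint). Body weight was tracked as % change from baseline; blood glucose was measured.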

Series [12] has as its system primary human hepatocytes from normal or NASH donors. Kind of series: PPARGC1A mRNA in primary human hepatocytes. Format: cell-based. The note with it: 100 nM, 4 h; healthy and NASH donors. The method, boiled down: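 Primary hepatocytes from normal or NASH human donors, exposed to test compound at 100 nM for 4 h; PPARGC1A transcript measured. n=3 biologically independent samples per group.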

The test system of series [13] is primary murine hepatocytes. Kind of series: de novo lipogenesis, 3H-acetate lipid incorporation. Format: cell-based, mouse. The conditions noted are these: 100 nM; vs vehicle-treated controls. The method, boiled down: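 Primary murine hepatocytes treated ex vivo with test compound at 100 nM. De novo lipogenesis was measured as ³H-acetate incorporation into lipid: lipids were extracted, and ³H in the lower phase was counted by scintillation. Values are relative to vehicle-treated controls. n=3–6 per treatment, n=9 vehicle.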

In series [14] the test system is mouse primary hepatocytes. The series is described as follows: mitophagosomes by live cell confocal microscopy. Type of series: cell-based. The conditions noted are these: 100 nM, 2h. The method, boiled down: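 Primary mouse hepatocytes were kept 1 h at 37°C/5% CO2, then 4 h in fresh isolation medium, then moved to serum-free low-glucose DMEM (10 mM lactate, 2 mM glutamine, 5 mM HEPES, 10 nM dexamethasone). Cells were used 18–24 h post-plating and given 100 nM test compound for 2 h. Live cells were stained with Mitotracker green plus Lysotracker deep red and imaged by confocal microscopy. Mitophagosomes were scored as Lysotracker puncta containing Mitotracker signal.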

For the compound `CCCCCCCCCCCCCCCC(=O)N[C@@H](CCC(=O)NCCCC[C@H](NC(=O)[C@H](C)NC(=O)[C@H](C)NC(=O)[C@H](CCC(N)=O)NC(=O)CNC(=O)[C@H](CCC(=O)O)NC(=O)[C@H](CC(C)C)NC(=O)[C@H](Cc1ccc(O)cc1)NC(=O)[C@H](CO)NC(=O)[C@H](CO)NC(=O)[C@@H](NC(=O)[C@H](CC(=O)O)NC(=O)[C@H](CO)NC(=O)[C@@H](NC(=O)[C@H](Cc1ccccc1)NC(=O)[C@@H](NC(=O)CNC(=O)[C@H](CCC(=O)O)NC(=O)[C@H](C)NC(=O)[C@@H](N)Cc1cnc[nH]1)[C@@H](C)O)[C@@H](C)O)C(C)C)C(=O)N[C@@H](CCC(=O)O)C(=O)N[C@@H](Cc1ccccc1)C(=O)N[C@H](C(=O)N[C@@H](C)C(=O)N[C@@H](Cc1c[nH]c2ccccc12)C(=O)N[C@@H](CC(C)C)C(=O)N[C@H](C(=O)N[C@@H](CCCNC(=N)N)C(=O)NCC(=O)N[C@@H](CCCNC(=N)N)C(=O)NCC(=O)O)C(C)C)[C@@H](C)CC)C(=O)O` [Liraglutide, reference compound], the “pharmacokinetics compared with Cotadutide, in words” value in series [1] is listed as “longer bioavailability”.
As to `CC[C@H]1[C@@H](O)[C@@H]2[C@H](CC[C@]3(C)[C@@H]([C@H](C)CCC(=O)O)CC[C@@H]23)[C@@]2(C)CC[C@@H](O)C[C@@H]12` [OCA, Obeticholic acid, reference compound], in [2], the “weight loss from baseline” value is reported as ~ 3%, the “food intake within the first 4 days” value is “no effect” and the “mice in which NAS was reduced” value was 75%. For the same compound, the “plasma insulin at 15 min during the GTT” value in [2] (after 4 weeks of dosing) is “no effect”. Moreover, in series [2] (terminal vs pre-study biopsy), the “animals with reduced fibrosis” value is 8.3% and the “animals with reduced fibrosis (number of group)” value was 1/12. Besides, the liver mass result in series [2] (terminal, vs vehicle) was “only reducing liver mass”. The “steatosis and inflammation scores and overall NAS, responders” value in series [2] (vs vehicle) is “significantly more animals with lower steatosis and inflammation scores and overall NAS”. Further, the “patients with a reduction in NAS” value in series [3] (placebo 12%) is 20%. The “patients with reduction in fibrosis stage” value in [3] (placebo 17%) was 35%.
For the compound Cotadutide, in series [4] (10 nmol/kg SC QD 14 d (Liraglutide+g1437 5+5 nmol/kg)), the body weight entry is given as “not observed”. In addition, the food intake result in [4] (first 4 days of dosing) is given as “but not in KO mice”. The body weight entry in [5] (10 nmol/kg SC QD 14 d (Liraglutide+g1437 5+5 nmol/kg), vs vehicle) is listed as “significantly reduced”. In [5] (10 nmol/kg SC QD 14 d, terminal), the liver lipid content result is listed as “to a greater degree than Liraglutide alone”. Also, the food intake result in [5] (10 nmol/kg SC QD, first 4 days of dosing) is given as “significantly reduced”. Further, in [5] (10 nmol/kg SC QD, vs vehicle), the fasting glucose entry is listed as “lowered”. Besides, the fuel preference result in [6] (ex vivo treatment) is “no effect”. Besides, in series [6] (healthy mouse primary hepatocytes, 100 nM, 4h), the “basal and maximal respiration rates” value is “increased basal and maximal respiration rates”. The “basal and maximal respiratory rates (OCR)” value in series [6] (hepatocytes from ob/ob NASH mice, 100 nM, 4h ex vivo) was “restored”. The body weight entry in series [7] (10 nmol/kg SC QD 42 d) is “reduced body weight similarly to Liraglutide+g1437, but more than either Liraglutide or g1437 alone”. For the same compound, the “glucose excursion in pyruvate tolerance test” value in [7] (day 14, pyruvate 2g/kg) is “lower glucose excursion”. In addition, the “plasma alanine aminotransferase (ALT)” value in series [7] (end of study) is on record as “significantly reduced”. In series [7] (terminal), the hepatic glycogen entry is listed as “elevated only with Cotadutide treatment” and the liver triglycerides entry is listed as “reduced”. Moreover, in [7] (vs vehicle, Liraglutide and Liraglutide+g1437), the fasted insulin entry is reported as “lower”. In addition, the “serum concentration at 16h” value in series [1] is “undetectable”. In series [1] (sampled 0, 2, 6, 16 h after final dose), the “time of highest serum concentration” value is “highest at 2h and 6h”. Also, in [8] (10 nmol/kg SC QD 7 d), the “de novo lipogenesis during the clamp (palmitate and glyceride synthesis)” value is reported as “reduced”; the “glycogen synthesis stimulated by hyperglycemia” value was “intact”; the “hepatic (endogenous) glucose production during hyperglycemia” value is “suppressed”. Also, the core hepatic glycogen entry in series [8] (10 nmol/kg SC QD 7 d, fasted) is reported as “lower core glycogen levels”. In addition, the basal glucose production result in [8] (fasted, basal state) is reported as “increased basal glucose production”. Further, the “weight loss from baseline” value in series [9] (Cotadutide 30 nmol/kg, Liraglutide 40 nmol/kg SC QD 6 weeks) was 7-8%. Besides, the “plasma C3M and P4NP7S” value in series [9] (ELISA) was “only reduced in Cotadutide-treated mice”. Moreover, in [9] (n=7), the “resolution of fibrosis, mice” value was “resolved in all but one”. In series [9] (not statistically significant), the “lowering of collagen staining (Col1a1)” value is ~ 17%. For the same compound, in [9] (relative to AMLN vehicle), the “hepatic transcript levels of Col1a1, Col3a1, Timp1, Ccl2, and Cd68” value is recorded as “significantly reduced”; the “hepatic transcript levels of Mmp9, Il-1b and Tnf” value is “uniquely reducing”. Further, in series [9] (terminal), the “CD68 scoring (immune cell infiltration)” value is listed as “only reduced by Cotadutide treatment”; the NAS entry is “reduced”; the fibrosis stage entry is listed as “improved only by Cotadutide treatment”; the hepatic lipid content result was “more significant reduction in hepatic lipid content compared to Liraglutide and diet-switch”. Also, in series [9] (terminal), the liver mass entry is “similarly reduced”; the “liver αSMA, PSR and hydroxyproline” value is “lowered”; the “plasma ALT” value was “lowered”. In addition, the “hepatic Ppargc1a mRNA” value in [9] (terminal, about 16h post last dose) is listed as “restored mRNA levels to those of LFD control”. In addition, the “hepatic DAGs and ceramides” value in series [9] (vs vehicle) was “only Cotadutide additionally reduced DAGs and ceramides”. In series [2], the “weight loss from baseline” value is on record as ~ 8%, the “food intake within the first 4 days” value is listed as “reduced food intake” and the “mice in which NAS was reduced” value is on record as 83%. Besides, in series [2] (after 4 weeks of dosing), the “glucose tolerance (ipGTT)” value is “significantly improved by Cotadutide more so than Liraglutide or OCA” and the “plasma insulin at 15 min during the GTT” value is recorded as “increased”. In addition, the hepatic glycogen result in series [2] (terminal) is listed as “increase in hepatic glycogen”. Further, in [2] (terminal vs pre-study biopsy), the “animals with worsened fibrosis” value was “no animals had worsened fibrosis”, the “animals with reduced fibrosis” value amounted to 25% and the “animals with reduced fibrosis (number of group)” value was 3/12. Besides, in series [2] (terminal, vs vehicle), the liver mass result is “unchanged liver mass” and the “plasma ALT” value is reported as “reduced ALT levels”. The “steatosis and inflammation scores and overall NAS, responders” value in series [2] (vs vehicle) is “significantly more animals with lower steatosis and inflammation scores and overall NAS”. In series [10], the “G6pc and Pck1 mRNA” value was “induced”; the “Ppargc1a mRNA” value was “equally increased”. Further, in [11] (0-16 h after final dose), the liver glycogen entry was “rapidly depleted by 6h post Cotadutide but rebounded to normal at 16h”. The body weight entry in series [11] (10 nmol/kg SC QD 7 d, vs vehicle) is listed as “significant weight loss”. Also, the blood glucose entry in [11] (smaller study vehicle vs Cotadutide, 2h and 6h post dose) was “significantly lowered”. For the same compound, in [12], the PPARGC1A transcript levels entry was “significantly increased”. Also, the “de novo lipid synthesis” value in [13] was “reduce de novo lipid synthesis”. Besides, the mitochondrial number entry in series [14] is reported as “without altering mitochondrial number”. The “mitophagosomes (mitochondria within lysosomes)” value in series [14] (vs vehicle) is “Increased number”.

(Values after PMC7258337 (Nature metabolism, 2020).)
